Screening results as filed in PubChem.
PG9 binder: PG9 antibody binding by small molecule; TR-FRET gp120-PG9 antibody binding; inhibition, % at 6.7 µM; 360,000 compounds, 0.43% hits; AID 624416; in the data active = inhibition above about 8.5%
Rev-erbA mod: modulators of human Rev-erb alpha DNA binding. P20393. Rev-erbα–FITC-DNA binding, fluorescence polarization, 90 min. activity, % at 10 µM. 370,000 compounds, 0.79% hits;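 active = activity above about 14%, limit read from the data; passing the limit was not always enough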;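 also: 0% = DMSO wells with 35 nM protein and 100% = DMSO wells with 750 nM protein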
NR2E3 ag-1: agonists of human nuclear receptor NR2E3. inhibition of corepressor binding, % at 4.78 µM. AID 2300. 320,000 compounds, 0.12% hits. GST-NR2E3/biotin-RetCOR TR-FRET, 1536-well;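 active = percent inhibition above the cutoff of mean plus 3 SD of all tested compounds, set per screening campaign, cut at about 20% in these data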;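 also: 0% = DMSO wells and 100% = biotin wells as full block of FRET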
Target sequence (Q9Y5X4 whole entry, looked up): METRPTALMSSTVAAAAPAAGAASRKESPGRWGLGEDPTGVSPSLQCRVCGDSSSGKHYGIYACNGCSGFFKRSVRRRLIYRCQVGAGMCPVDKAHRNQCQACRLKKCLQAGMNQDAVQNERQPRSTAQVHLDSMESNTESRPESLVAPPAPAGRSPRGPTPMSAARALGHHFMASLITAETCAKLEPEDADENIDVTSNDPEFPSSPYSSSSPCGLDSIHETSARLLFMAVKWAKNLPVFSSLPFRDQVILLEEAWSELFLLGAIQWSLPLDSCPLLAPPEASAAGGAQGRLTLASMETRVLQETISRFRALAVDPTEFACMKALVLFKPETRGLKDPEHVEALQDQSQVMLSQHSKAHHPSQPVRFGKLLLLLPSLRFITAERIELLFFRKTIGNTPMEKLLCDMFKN
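Material: NR2E3–RetCOR corepressor complex / Amount: 1.35 nM GST-NR2E3 / Medium: Tris pH 7.5 / Compound: single nominal compound dose of 4.8 µM / Incubation: 5 h at 4 °C / Technique: TR-FRET, Eu(K)-anti-GST donor, streptavidin-D2 acceptor, ex 340, em 617/671 nm / Read-out basis: percent loss of FRET ratio relative to control wells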
NR2E3 ag-2: agonists of human NR2E3 nuclear receptor | 360,000 compounds, 0.35% hits | CHO-S Gal4-NCOR/VP16-NR2E3 two-hybrid, luciferase | inhibition of corepressor binding, % at 3.98 µM | Q9Y5X4 | AID 602229;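 active = inhibition above the mean of all tested compounds plus 3 SD, cut at about 70% in these data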;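 also: 0% = DMSO with NR2E3 transfected cells and 100% = cells lacking NR2E3 construct; higher means lower luciferase signal from less NR2E3 corepressor binding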
NR2E3 ag confirm-1: NR2E3 (human) agonism, confirmation; shares compounds with NR2E3 ag-1; cell-free NR2E3 corepressor release, TR-FRET, 5 h; activation (reported as inhibition), % at 3.98 µM; 360 compounds, 39% hits; in the data active = activation above about 20%
PPARg-NCOR2 ag: counter-screen for NR2E3 agonists: human PPARgamma-NCOR2 interaction agonists; shares compounds with NR2E3 ag-1; TR-FRET PPARg-NCOR2 coregulator interaction, biochemical; inhibition, % at 3.98 µM; 360 compounds, 45% hits; AID 504787; in the data active = inhibition above about 20%;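 also: 0% = DMSO vehicle and 100% = wells without protein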
NR2E3 ag confirm-2: confirmation of human NR2E3 agonists. CHO-S mammalian two-hybrid NR2E3-NCOR, luciferase luminescence. inhibition, % at 3.98 µM. AID 624378. 2,300 compounds, 51% hits. shares compounds with NR2E3 ag-2;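 active = average inhibition above a cutoff equal to the mean inhibition of all tested compounds plus one SD, cut at about 70% in these data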;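 also: 0% = DMSO in NR2E3 cells and 100% = DMSO in cells lacking NR2E3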
VP16 counter: reduces GAL4-VP16 reporter signal in NR2E3 counterscreen; shares compounds with NR2E3 ag-2; CHO-S GAL4-VP16 luciferase reporter, luminescence; inhibition, % at 3.98 µM; 2,300 compounds, 29% hits; AID 624379;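 active = mean inhibition above a cutoff equal to the average over all tested compounds plus one standard deviation, cut at about 70% in these data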;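 also: luciferase from a UAS reporter driven by GAL4-VP16 transactivation; 0% = DMSO with VP16-transfected cells and 100% = DMSO with cells lacking VP16; higher means less reporter light so more repression of VP16 activity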
An asterisk follows results filed as active; / = not tested or not shown. Only some compounds are listed: those with a hit (about 1.5% of all), similar ones and a draw of the others.

SMILES	PG9 binder	Rev-erbA mod	NR2E3 ag-1	NR2E3 ag-2	NR2E3 ag confirm-2	VP16 counter	others
CC(C)(C)CC(C)(C)c1ccc(O)cc1	/	10	/	/	/	/
O=C1NC2C(O)C(O)C(O)C(O)C2c2cc3c(c(O)c21)OCO3 (centres undefined)	0	7	/	99*	98*	99*
CCOC(=O)[C@]12Cc3cc(Cl)ccc3[C@H]1N(C1CCCCC1)C(=O)c1ccccc12	/	/	/	65	96*	59
CC1C(OC(=O)CCC(=O)NC(C)(C)CO)O[C@H]2OC3(C)CC[C@H]4[C@H](C)CCC1C24OO3 (some centres undefined)	0	2	2	97*	95*	75*
CCOc1ccc(-c2c(C)n(-c3ccc(OCC)cc3)c3[n+]2CCCCC3)cc1	-2	-2	1	64	97*	60
Oc1ccc2c3c1O[C@@H]1[C@@H](O)CC[C@@]4(O)[C@@H](C2)N(CC2CCC2)CC[C@]314	/	8	/	/	/	/
CC(C)(C)C(=O)c1cn(CC(=O)NCc2ccco2)c2ccccc12	-1	4	9	-96	/	/
CC1=CC(O)C(O)C2(C)C1CC1OC(=O)C(O)C3C(C)C(O)C4(O)OCC13C42 (centres undefined)	/	/	/	-16	/	/
CCN1C[C@]2(OC(=O)c3ccccc3NC(C)=O)CCC(OC)C34C5C[C@H]6C(OC)[C@]5(O)[C@](O)(C[C@@H]6OC)C(C[C@@H]32)[C@H]14 (some centres undefined)	0	-1	-2	-3	/	/
O=c1c(C=NCCN2CCNCC2)c(O)n(C2CCCCC2)c(=O)n1C1CCCCC1	/	/	5	2	/	/
O=[N+]([O-])C(Br)(CO)CO	/	0	/	/	/	/
COC1C(OC(=O)c2ccc(C)[nH]2)C(O)C(Oc2ccc3c(O)c(NC(=O)c4ccc(O)c(CC=C(C)C)c4)c(=O)oc3c2Cl)OC1(C)C (centres undefined)	-1	-3	2	81*	-32	31
CN1C[C@H](C(=O)N[C@]2(C)C[C@@]3(O)C4CCCN4C(=O)[C@H](Cc4ccccc4)N3C2=O)C=C2c3cccc4[nH]cc(c34)C[C@H]21 (some centres undefined)	/	5	/	/	/	/
O=C1Nc2ccccc2/C1=C/c1nc2ccccc2c(=O)n1-c1ccc(O)cc1	0	-2	1	-41	/	/
CC(C)(O)C(Cl)(Cl)Cl	/	-2	/	/	/	/
O=[N+]([O-])c1ccc(N2CCCCC2)c2ncccc12	-2	10	2	-44	/	/
O=c1c2ccccc2[nH]c(=S)n1-c1ccc(Br)cc1	4	19	36*	-20	/	/	NR2E3 ag confirm-1=-7;PPARg-NCOR2 ag=-4
Oc1cc(Cl)c(Cl)c(Cl)c1Cl	-1	4	/	74*	66	75*
N#CC1c2ccccc2-n2nncc2CN1Cc1cc(Cl)cc(Cl)c1 (centres undefined)	1	1	/	88*	79*	71*
O=c1[nH]c2ccccc2n1C1CCN(C(c2ccccc2)c2nnnn2-c2ccc3c(c2)OCCO3)CC1 (centres undefined)	0	8	/	17	/	/
CC1(C)OC(c2ccccc2)=C/C(=C/C=C2C(=O)NC(=S)NC2=O)O1	-1	5	0	/	/	/
COP(=S)(OC)Oc1cc(Cl)c(Cl)cc1Cl	/	4	/	/	/	/
COc1ccc(C[C@H]2NC[C@H](O)[C@H]2OC(C)=O)cc1	1	5	1	104*	99*	99*
CCCC(C)C1(CC)C(=O)N=C(S)NC1=O (centres undefined)	/	-3	/	/	/	/
C=C1CC2C(CC[C@]3(C)C(=O)CCC23)[C@@]2(C)C=CC(=O)C=C12 (some centres undefined)	/	-1	/	/	/	/
SMILES	PG9 binder	Rev-erbA mod	NR2E3 ag-1	NR2E3 ag-2	NR2E3 ag confirm-2	VP16 counter	others
CC(C)CC(NC(=O)CCCNC(=O)CCC(=O)OC1O[C@H]2OC3(C)CC[C@H]4[C@H](C)CCC(C1C)C24OO3)C(=O)O (some centres undefined)	0	3	-3	94*	91*	74*
CN(C)C(=S)SSC(=S)N(C)C	-2	-6	-1	95*	11	-3
Cn1sc(Cl)cc1=O	/	5	/	/	/	/
CCC(=O)[C@@H](C)[C@@H](O)[C@H](C)C[C@@H](C)C1OC(=O)C[C@@]2(O)CC=C(C)C(O2)C(C)=CCCC[C@H](O[C@H]2C[C@@H](OC(N)=O)[C@H](O)[C@@H](C)O2)C=C[C@H](C)C[C@H]1C (some centres undefined)	/	/	/	93*	98*	84*
Nc1ncc2[nH]cnc2n1	1	0	3	-16	/	/
COC(=O)C[C@]1(C(=O)OC)CN(C#N)N(c2ccc(Cl)cc2)C12c1ccccc1-c1ccccc12	1	3	2	89*	80*	21
CCCCCn1c(=O)c(C(=O)Nc2ccccn2)c(O)c2ccccc21	1	-1	5	-16	/	/
Cn1ncnc2c(=O)n(C)c(=O)nc1-2	/	/	32*	104*	98*	97*	NR2E3 ag confirm-1=36*;PPARg-NCOR2 ag=66*
O=C(Nc1ccc(Br)cc1)c1cc(Br)cc(Br)c1O	/	-2	/	/	/	/
Cc1c(NS(=O)(=O)c2ccccc2)ccc([N+](=O)[O-])c1Cl	0	3	/	85*	96*	84*
CN(C)c1ccc(-[n+]2c(-c3ccccc3)cc(-c3ccccc3)cc2-c2ccccc2)cc1	1	1	/	51	96*	65
O=c1[nH]c(O)c(N=Nc2ccc3c(c2)OCCO3)c(=O)[nH]1	-8	22	-2	69	42	37
CC(=O)OCC12CC(OC(=O)CC(C)C)C(C)=CC1OC1C(O)C(OC(C)=O)C2(C)C12CO2 (centres undefined)	0	0	/	101*	100*	99*
CN(C)CCN=Cc1c(O)n(Cc2ccc3c(c2)OCO3)c(=S)[nH]c1=O	0	4	-2	-8	/	/
